Experimental data: ChEMBL document CHEMBL4390675, “Dopamine D4 Receptor-Selective Compounds Reveal Structure-Activity Relationships that Engender Agonist Efficacy” (J Med Chem, 2019)
Calls of active or inactive are those of the source. No cut-off for these calls is given here.

Legend:
D(4) dopamine receptor [1] = molecular target: T1, D(4) dopamine receptor (Homo sapiens, UniProt P21917); experiment: Displacement of [3H]N-methylspiperone from human D4.4 receptor expressed in HEK293 cell membranes measured after 60 mins by scintillation counting method
T1 sequence (P21917 whole entry): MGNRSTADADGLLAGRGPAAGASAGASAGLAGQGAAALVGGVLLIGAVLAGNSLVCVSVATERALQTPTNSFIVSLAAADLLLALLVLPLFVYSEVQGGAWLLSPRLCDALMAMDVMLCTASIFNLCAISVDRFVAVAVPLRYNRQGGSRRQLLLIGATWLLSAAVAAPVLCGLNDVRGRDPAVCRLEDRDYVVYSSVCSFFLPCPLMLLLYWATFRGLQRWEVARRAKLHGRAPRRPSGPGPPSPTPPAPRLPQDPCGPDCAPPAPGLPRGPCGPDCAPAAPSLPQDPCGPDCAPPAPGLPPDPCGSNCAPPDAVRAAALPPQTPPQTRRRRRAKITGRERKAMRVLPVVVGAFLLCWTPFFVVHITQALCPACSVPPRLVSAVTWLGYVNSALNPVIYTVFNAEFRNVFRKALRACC
Method in brief: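 Frozen HEK293 membranes stably expressing human D4.4R (30 μg/well) in EBSS-bicarbonate buffer, pH 7.4, were incubated with 0.4 nM [3H]N-methylspiperone and half-log compound dilutions (30% DMSO vehicle) for 60 min at room temperature. Nonspecific binding was defined by 10 μM (+)-butaclamol. Samples were filtered on GF/B filters and counted by scintillation.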

D(4) dopamine receptor [2] = molecular target: T1, D(4) dopamine receptor; experiment: Antagonist activity at human D4 receptor expressed in CHOK1 cells assessed as inhibition of dopamine-induced beta-arrestin recruitment measured after 90 mins by luminescence assay; format: cell-based; conditions: read-out: IC50
D(4) dopamine receptor [3] = molecular target: T1, D(4) dopamine receptor; experiment: Displacement of [3H](R)-(+)-7-OH-DPAT from human D4.4 receptor expressed in HEK293 cell membranes measured after 90 mins by scintillation counting method
Method in brief: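 HEK293 cells stably expressing human D4.4R; membranes used fresh in 50 mM Tris, 10 mM MgCl2, 1 mM EDTA, pH 7.4. 60 μg protein/well with 3 nM [3H]-(R)-(+)-7-OH-DPAT (final), half-log dilutions in 30% DMSO, in triplicate. 90 min at room temperature, then GF/B filtration. Nonspecific binding with 10 μM (+)-butaclamol.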

[4] = molecular target: T2, D(4) dopamine receptor (Homo sapiens) (UniProt P21917); experiment: Antagonist activity at human D4 receptor expressed in CHOK1 cells assessed as suppression of dopamine-induced inhibition of forskolin-stimulated cAMP accumulation measured after 30 mins by Eu-cAMP tracer based TR-FRET assay relative to dopamine; format: functional, cell-based; set-up: concentration or dose not given beside the values
T2 sequence (whole entry): T1 sequence (P21917 whole entry)

D(3) dopamine receptor [5] = molecular target: T3, D(3) dopamine receptor (Homo sapiens, UniProt P35462); experiment: Antagonist activity at human D3 receptor expressed in CHOK1 cells assessed as inhibition of dopamine-induced beta-arrestin recruitment measured after 90 mins by luminescence assay; format: cell-based
Method in brief: (§1)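 Antagonist-mode PathHunter β-arrestin assay in CHO-K1 cells stably expressing human D2R long isoform or D3R, seeded overnight. Compound dilutions in PBS with 0.2 μM metabisulfite were co-incubated with an EC80 dopamine concentration for 90 min at 37 °C. Detection reagent was added for 45–60 min at room temperature, then luminescence was read. Values are % of dopamine EC80 response, from nonlinear regression of triplicate runs, n = 3–4.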

D(2) dopamine receptor [6] = molecular target: T4, D(2) dopamine receptor (Homo sapiens, UniProt P14416); experiment: Agonist activity at human D2L receptor expressed in CHOK1 cells assessed as induction of beta-arrestin recruitment measured after 90 mins by luminescence assay; format: cell-based
Method in brief: (§2)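 PathHunter enzyme-complementation assay in CHO-K1 cells stably expressing human D2R long isoform, D3R or D4R, seeded overnight in Ham's F12/10% FBS. Compounds were diluted in PBS with 0.2 μM sodium metabisulfite and applied at multiple concentrations for 90 min at 37 °C. Detection reagent was added for 45–60 min at room temperature, then luminescence was read. Values are % of maximal dopamine response, from nonlinear regression of triplicate runs, mean ± SEM, n = 3–4.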

[7] = molecular target: T2, D(4) dopamine receptor (Homo sapiens); experiment: Agonist activity at human D4 receptor expressed in CHOK1 cells assessed as inhibition of forskolin-induced cAMP accumulation measured after 30 mins by Eu-cAMP tracer based TR-FRET assay relative to dopamine; format: functional, cell-based
Method in brief: (§3)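 LANCE Ultra TR-FRET cAMP assay in CHO-K1 cells stably expressing human D2R long isoform or D4R. Cells were plated in HBSS/5 mM HEPES/0.2 μM metabisulfite, then immediately given compound plus forskolin (10 μM final) for 30 min at room temperature. Eu-cAMP tracer and ULight-anti-cAMP were added for 2 h in the dark. Values are % of maximal dopamine signal, nonlinear regression of triplicate runs, n = 3–4.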

D(4) dopamine receptor [8] = molecular target: T1, D(4) dopamine receptor; experiment: Agonist activity at human D4 receptor expressed in CHOK1 cells assessed as induction of beta-arrestin recruitment measured after 90 mins by luminescence assay; format: cell-based; method in brief: as §2
[9] = molecular target: D(1A) dopamine receptor (Homo sapiens) (UniProt P21728); experiment: Agonist activity at D1 receptor (unknown origin) stably expressed in CHOK1 cells assessed as induction of beta-arrestin recruitment measured after 90 mins by luminescence assay; format: cell-based
[10] = molecular target: T2, D(4) dopamine receptor (Homo sapiens); experiment: Antagonist activity at human D4 receptor expressed in CHOK1 cells assessed as inhibition of dopamine-induced beta-arrestin recruitment measured after 90 mins by luminescence assay relative to control; format: cell-based; set-up: concentration or dose not given beside the values
D(2) dopamine receptor [11] = molecular target: T4, D(2) dopamine receptor; experiment: Antagonist activity at human D2L receptor expressed in CHOK1 cells assessed as inhibition of dopamine-induced beta-arrestin recruitment measured after 90 mins by luminescence assay relative to control; format: cell-based; method in brief: as §1
D(3) dopamine receptor [12] = molecular target: T3, D(3) dopamine receptor; experiment: Displacement of [3H](R)-(+)-7-OH-DPAT from human D3 receptor expressed in HEK293 cell membranes measured after 90 mins by scintillation counting method
Method in brief: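 Fresh HEK293 hD3R membranes (40 μg/well) in 50 mM Tris, 10 mM MgCl2, 1 mM EDTA, pH 7.4 were incubated with 0.5 nM [3H]-(R)-(+)-7-OH-DPAT and half-log compound dilutions in 30% DMSO for 90 min at room temperature. Nonspecific binding was defined with 10 μM (+)-butaclamol. Samples were filtered on PEI-soaked GF/B filters and counted by scintillation.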

D(4) dopamine receptor [13] = molecular target: T1, D(4) dopamine receptor; experiment: Antagonist activity at human D4 receptor expressed in CHOK1 cells assessed as suppression of dopamine-induced inhibition of forskolin-stimulated cAMP accumulation measured after 30 mins by Eu-cAMP tracer based TR-FRET assay; format: functional, cell-based
[14] = molecular target: T2, D(4) dopamine receptor (Homo sapiens); experiment: Agonist activity at human D4 receptor expressed in CHOK1 cells assessed as induction of beta-arrestin recruitment measured after 90 mins by luminescence assay relative to control; format: cell-based; method in brief: as §2
D(4) dopamine receptor [15] = molecular target: T1, D(4) dopamine receptor; experiment: Agonist activity at human D4 receptor expressed in CHOK1 cells assessed as inhibition of forskolin-induced cAMP accumulation measured after 30 mins by Eu-cAMP tracer based TR-FRET assay; format: functional, cell-based; conditions: read-out: EC50; method in brief: as §3
[16] = molecular target: D(1B) dopamine receptor (Homo sapiens) (UniProt P21918); experiment: Agonist activity at D5 receptor (unknown origin) stably expressed in CHOK1 cells assessed as induction of beta-arrestin recruitment measured after 90 mins by luminescence assay; format: cell-based
D(2) dopamine receptor [17] = molecular target: T4, D(2) dopamine receptor; experiment: Antagonist activity at human D2L receptor expressed in CHOK1 cells assessed as suppression of dopamine-induced inhibition of forskolin-stimulated cAMP accumulation measured after 30 mins by Eu-cAMP tracer based TR-FRET assay relative to dopamine; format: cell-based; conditions: 0.5 h
D(3) dopamine receptor [18] = molecular target: T3, D(3) dopamine receptor; experiment: Agonist activity at human D3 receptor expressed in CHOK1 cells assessed as induction of beta-arrestin recruitment measured after 90 mins by luminescence assay; format: cell-based; method in brief: as §2
[19] = molecular target: D(1A) dopamine receptor (Homo sapiens) (UniProt P21728); experiment: Antagonist activity at D1 receptor (unknown origin) stably expressed in CHOK1 cells assessed as inhibition of dopamine-induced beta-arrestin recruitment measured after 90 mins by luminescence assay; format: cell-based
D(3) dopamine receptor [20] = molecular target: T3, D(3) dopamine receptor; experiment: Displacement of [3H]N-methylspiperone from human D3 receptor expressed in HEK293 cell membranes measured after 60 mins by scintillation counting method
Method in brief: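 HEK293 cells stably expressing human D3R; membranes in EBSS buffer pH 7.4, stored at −80 °C. 20 μg protein/well with 0.4 nM [3H]N-methylspiperone (final), half-log dilutions in 30% DMSO, in triplicate. 60 min at room temperature, then GF/B filtration. Nonspecific binding with 10 μM (+)-butaclamol.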

D(2) dopamine receptor [21] = molecular target: T4, D(2) dopamine receptor; experiment: Agonist activity at human D2L receptor expressed in CHOK1 cells assessed as inhibition of forskolin-induced cAMP accumulation measured after 30 mins by Eu-cAMP tracer based TR-FRET assay; format: cell-based; method in brief: as §3
[22] = molecular target: D(1B) dopamine receptor (Homo sapiens) (UniProt P21918); experiment: Antagonist activity at D5 receptor (unknown origin) stably expressed in CHOK1 cells assessed as inhibition of dopamine-induced beta-arrestin recruitment measured after 90 mins by luminescence assay; format: cell-based
D(2) dopamine receptor [23] = molecular target: T4, D(2) dopamine receptor; experiment: Agonist activity at human D2L receptor expressed in CHOK1 cells assessed as induction of beta-arrestin recruitment measured after 90 mins by luminescence assay relative to control; format: cell-based
Method in brief: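 PathHunter enzyme-complementation assay in CHO-K1 cells stably expressing human D2R long isoform, seeded 2625 cells/well and incubated overnight. Compounds diluted in PBS with 0.2 μM sodium metabisulfite, tested at multiple concentrations, 90 min at 37 °C. Detection reagent then 45–60 min at room temperature, luminescence read. Normalized to maximal dopamine response. Nonlinear regression of triplicate runs, n = 3–4.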

D(2) dopamine receptor [24] = molecular target: T4, D(2) dopamine receptor; experiment: Agonist activity at human D2L receptor expressed in CHOK1 cells assessed as inhibition of forskolin-induced cAMP accumulation measured after 30 mins by Eu-cAMP tracer based TR-FRET assay relative to dopamine; format: cell-based; conditions: 0.5 h
D(3) dopamine receptor [25] = molecular target: T3, D(3) dopamine receptor; experiment: Agonist activity at human D3 receptor expressed in CHOK1 cells assessed as induction of beta-arrestin recruitment measured after 90 mins by luminescence assay relative to control; format: cell-based; method in brief: as §2

T4 sequence (P14416 whole entry, canonical isoform): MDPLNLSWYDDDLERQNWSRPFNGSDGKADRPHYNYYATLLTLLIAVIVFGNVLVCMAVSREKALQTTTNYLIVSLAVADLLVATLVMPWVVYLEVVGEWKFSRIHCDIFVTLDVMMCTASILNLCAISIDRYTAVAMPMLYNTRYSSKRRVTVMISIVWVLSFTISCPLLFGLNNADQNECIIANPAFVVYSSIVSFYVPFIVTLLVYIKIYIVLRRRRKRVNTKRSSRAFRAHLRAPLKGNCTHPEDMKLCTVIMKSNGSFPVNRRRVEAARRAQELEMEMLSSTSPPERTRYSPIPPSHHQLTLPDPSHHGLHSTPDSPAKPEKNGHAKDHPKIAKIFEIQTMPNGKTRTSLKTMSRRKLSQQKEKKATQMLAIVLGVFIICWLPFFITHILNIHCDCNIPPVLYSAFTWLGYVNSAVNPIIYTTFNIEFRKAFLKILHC
T3 sequence (P35462 whole entry, canonical isoform): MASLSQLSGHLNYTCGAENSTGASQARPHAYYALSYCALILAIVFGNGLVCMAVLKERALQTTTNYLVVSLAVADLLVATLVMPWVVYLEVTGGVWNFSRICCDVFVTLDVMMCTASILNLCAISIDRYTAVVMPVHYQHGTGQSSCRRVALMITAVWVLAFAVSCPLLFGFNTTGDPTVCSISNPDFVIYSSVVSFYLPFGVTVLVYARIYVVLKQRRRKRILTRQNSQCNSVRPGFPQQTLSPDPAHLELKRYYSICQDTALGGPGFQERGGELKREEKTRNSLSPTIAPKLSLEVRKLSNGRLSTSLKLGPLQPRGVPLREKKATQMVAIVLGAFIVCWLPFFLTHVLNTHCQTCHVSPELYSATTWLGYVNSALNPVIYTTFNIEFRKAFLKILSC
D(1B) dopamine receptor (Homo sapiens), sequence (P21918 whole entry): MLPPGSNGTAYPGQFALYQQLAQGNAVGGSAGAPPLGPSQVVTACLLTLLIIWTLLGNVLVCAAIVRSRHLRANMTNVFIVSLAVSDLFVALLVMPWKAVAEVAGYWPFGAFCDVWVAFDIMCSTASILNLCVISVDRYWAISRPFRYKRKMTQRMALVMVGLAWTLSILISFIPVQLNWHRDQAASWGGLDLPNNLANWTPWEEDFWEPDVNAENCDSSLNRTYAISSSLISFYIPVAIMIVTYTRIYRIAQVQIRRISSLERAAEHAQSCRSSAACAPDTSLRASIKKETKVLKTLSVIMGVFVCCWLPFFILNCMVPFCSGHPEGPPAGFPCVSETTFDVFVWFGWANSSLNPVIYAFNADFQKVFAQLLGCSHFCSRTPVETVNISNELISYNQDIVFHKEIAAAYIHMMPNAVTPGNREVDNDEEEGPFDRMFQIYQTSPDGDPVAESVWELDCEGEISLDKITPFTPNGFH
D(1A) dopamine receptor (Homo sapiens), sequence (P21728 whole entry): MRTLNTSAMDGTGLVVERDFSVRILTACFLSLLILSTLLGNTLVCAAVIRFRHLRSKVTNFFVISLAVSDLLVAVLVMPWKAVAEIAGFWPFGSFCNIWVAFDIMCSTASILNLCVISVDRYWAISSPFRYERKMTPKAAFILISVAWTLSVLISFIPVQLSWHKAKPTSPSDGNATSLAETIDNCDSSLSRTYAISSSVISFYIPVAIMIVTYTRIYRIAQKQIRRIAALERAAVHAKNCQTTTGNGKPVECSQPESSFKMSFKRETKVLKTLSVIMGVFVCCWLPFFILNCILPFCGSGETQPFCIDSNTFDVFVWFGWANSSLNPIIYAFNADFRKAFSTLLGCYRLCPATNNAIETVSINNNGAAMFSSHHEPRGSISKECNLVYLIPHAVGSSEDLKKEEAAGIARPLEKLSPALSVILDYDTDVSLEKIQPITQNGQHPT

Compound	Ki (D(4) dopamine receptor [1])	IC50 (D(4) dopamine receptor [2])	Ki (D(4) dopamine receptor [3])	inhibition [4]	IC50 (D(3) dopamine receptor [5]; read-out: IC50)	EC50 (D(2) dopamine receptor [6])	Emax [7]	EC50 (D(4) dopamine receptor [8]; read-out: EC50)	Activity [9]	inhibition [10]	INH (D(2) dopamine receptor [11])	Ki (D(3) dopamine receptor [12])	IC50 (D(4) dopamine receptor [13])	Emax [14]	EC50 (D(4) dopamine receptor [15])	Activity [16]	inhibition [19]	Ki (D(3) dopamine receptor [20])	EC50 (D(2) dopamine receptor [21])	inhibition [22]	further results
Cc1cccc(NC(=O)CN2CCC(c3ccccc3)CC2)c1	0.0258 µM	0.135 µM	0.0014 µM	46.7%	> 50 µM	Not Active	32.9%	0.242 µM	inactive	93.3%	99.7%	0.777 µM	0.002 µM	14%	0.0154 µM	inactive	inactive	0.433 µM	Not Active	inactive	inhibition (INH) (D(2) dopamine receptor [17]): 100%; EC50 (D(3) dopamine receptor [18]): Not Active
Cc1cccc(NC(=O)CCN2CCC(c3ccccn3)CC2)c1	> 10 µM	3.8 µM			> 50 µM				inactive		72.1%	0.51 µM	6.34 µM		0.349 µM	inactive	inactive	3.04 µM		inactive	Emax (D(2) dopamine receptor [23]): 48.9%; EC50 (D(4) dopamine receptor [8]): Not Active; Emax (D(2) dopamine receptor [24]): 83.1%; Emax (D(3) dopamine receptor [25]): 55.4%; EC50 (D(3) dopamine receptor [18]; read-out: EC50): 0.97 µM
Cc1cccc(NC(=O)CN2CCN(c3cccc4ccccc34)CC2)c1	0.0284 µM	4.25 µM	0.00165 µM	73.8%		Not Active	27.8%	9.21 µM		96.7%	100%	1.25 µM	2.52 µM	16.4%	0.108 µM			11.5 µM	Not Active		IC50 (D(3) dopamine receptor [5]): Not Active; inhibition (INH) (D(2) dopamine receptor [17]): 100%; EC50 (D(3) dopamine receptor [18]): Not Active
Cc1cccc(NC(=O)CN2CCC(c3ccccn3)CC2)c1	0.0542 µM	0.191 µM	0.00395 µM	53.8%	> 100 µM	Not Active	61.9%	0.473 µM	inactive	81.7%	94.8%	0.167 µM	0.0684 µM	22.5%	0.0027 µM	inactive	inactive	1.68 µM	Not Active	inactive	EC50 (D(3) dopamine receptor [18]; read-out: EC50): > 100 µM
Cc1cccc(NC(=O)CCN2CCN(c3ncccn3)CC2)c1	0.526 µM	0.43 µM	0.033 µM		> 50 µM	Not Active			inactive		94.6%	9.35 µM	2.12 µM		0.568 µM	inactive	inactive	4.53 µM	Not Active	inactive	EC50 (D(4) dopamine receptor [8]): Not Active; EC50 (D(3) dopamine receptor [18]): Not Active
